In ChEMBL document CHEMBL3045148, “nematicidal carboxylic acids and aldehydes from Melia azedarach fruits” (J Agric Food Chem, 2010):
Values after ≈ are worked out from the molar mass of the structure shown.

What was measured:
Meloidogyne incognita [1] = assay: Nematicidal activity against Meloidogyne incognita J2 (root-knot nematode) assessed as paralysis measured after 1 hr at 28 degC; assay type: functional, organism-based
Outline: (§1)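 Freshly hatched (24 h) M. incognita J2 were taken from infested tomato roots. Each well held 25 J2 immersed in test solution, kept in the dark at 28 °C. Ethanol stocks were diluted in water with Tween-20 (final ethanol ≤1%, Tween-20 ≤0.3% v/v); water-soluble acids were made up in water. J2 were scored motile or paralyzed by inverted microscope and corrected for water-control paralysis (Schneider-Orelli). EC50 came from log-logistic regression; two experiments, six replicates each.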

Meloidogyne incognita [2] = assay: Nematicidal activity against Meloidogyne incognita J2 (root-knot nematode) assessed as paralysis measured after 1 day at 28 degC; assay type: functional, organism-based; settings: 24 h; outline: as §1
Meloidogyne incognita [3] = assay: Nematicidal activity against Meloidogyne incognita J2 (root-knot nematode) assessed as paralysis measured at 500 ug/mL by fumigant assay; assay type: functional
Outline: (§2)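 Vapour-exposure microwell test with 24 h-old J2 from infested tomato roots, kept in the dark at 28 °C. Test solution went into one well and J2 in tap water into the four adjacent wells, with one dose per plate. Paralysis in the adjacent wells (120 J2 per replicate) was scored by microscope as motile or paralyzed and corrected for water-control paralysis (Schneider-Orelli). Two experiments, six replicates.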

Meloidogyne incognita [4] = assay: Nematicidal activity against Meloidogyne incognita J2 (root-knot nematode) assessed as paralysis measured after 1 day at 28 degC by fumigant assay; assay type: functional, organism-based; settings: 24 h; outline: as §2

Row | Compound | EC50 (Meloidogyne incognita [1]) | EC50 (Meloidogyne incognita [2]) | Activity (Meloidogyne incognita [3]) | EC50 (Meloidogyne incognita [4])
1 | CC(=O)O [ACETIC ACID] | 64 µg/mL (≈ 1070 µM) | 38.3 µg/mL (≈ 638 µM) | – | –
2 | O=Cc1ccc(CO)o1 [AES-103] | > 100 µg/mL | 45.7 µg/mL (≈ 362 µM) | – | –
3 | CCCC(=O)O [BUTYRIC ACID] | 69.8 µg/mL (≈ 792 µM) | 40.7 µg/mL (≈ 462 µM) | >30 µg/mL | –
4 | CCCCCCCCCC(=O)O [DECANOIC ACID] | 354 µg/mL (≈ 2050 µM) | 248 µg/mL (≈ 1440 µM) | – | –
5 | CCOP(=O)(SC(C)CC)N1CCSC1=O (stereo not given) [FOSTHIAZATE] | 3.3 µg/mL (≈ 11.6 µM) | 0.4 µg/mL (≈ 1.41 µM) | – | –
6 | O=Cc1ccco1 [FURFURAL] | 11.4 µg/mL (≈ 119 µM) | 8.5 µg/mL (≈ 88.5 µM) | – | 24.1 µg/mL (≈ 251 µM)
7 | OCc1ccco1 [FURFURYL ALCOHOL] | > 100 µg/mL | 41.2 µg/mL (≈ 420 µM) | – | –
8 | CCCCCC(=O)O [HEXANOATE] | 88.7 µg/mL (≈ 764 µM) | 41.1 µg/mL (≈ 354 µM) | – | –
9 | CCCCCCCCCCCCCCCC(=O)O [PALMITIC ACID] | > 500 µg/mL | > 500 µg/mL | – | –
